Changes are numbered by the printed parent chain. The source made the active and inactive calls. No cut-off for these calls is given here.
Legend:
Format in all cases: functional, cell-based
LNCaP = assay: Induction of apoptosis in human LNCAP cells assessed as PARP cleavage activation incubated for 24 hrs by Western blotting
Procedure, shortened: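 LNCaP cells in complete medium were exposed to DMSO or compound at 1, 2.5 and 5 μM for 24 h. Western blot measured AR, maspin, caspase-3 activation and PARP cleavage, with β-actin as loading control.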

[1] = Cytotoxicity against human C4-2B cells incubated for 72 hrs by MTT assay; settings: LNCaP C4-2B
Procedure, shortened: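 MTT assay run across a panel of prostate cancer cell lines.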

[2] = test system: T1, Androgen receptor (Homo sapiens), P10275 [H875Y]; assay: Agonist activity at androgen receptor H874Y mutant expressed in human PC3 cells assessed as stimulation of receptor transactivation at 0.1 to 1 uM by luciferase reporter gene assay; settings: PC-3
T1 sequence (whole entry): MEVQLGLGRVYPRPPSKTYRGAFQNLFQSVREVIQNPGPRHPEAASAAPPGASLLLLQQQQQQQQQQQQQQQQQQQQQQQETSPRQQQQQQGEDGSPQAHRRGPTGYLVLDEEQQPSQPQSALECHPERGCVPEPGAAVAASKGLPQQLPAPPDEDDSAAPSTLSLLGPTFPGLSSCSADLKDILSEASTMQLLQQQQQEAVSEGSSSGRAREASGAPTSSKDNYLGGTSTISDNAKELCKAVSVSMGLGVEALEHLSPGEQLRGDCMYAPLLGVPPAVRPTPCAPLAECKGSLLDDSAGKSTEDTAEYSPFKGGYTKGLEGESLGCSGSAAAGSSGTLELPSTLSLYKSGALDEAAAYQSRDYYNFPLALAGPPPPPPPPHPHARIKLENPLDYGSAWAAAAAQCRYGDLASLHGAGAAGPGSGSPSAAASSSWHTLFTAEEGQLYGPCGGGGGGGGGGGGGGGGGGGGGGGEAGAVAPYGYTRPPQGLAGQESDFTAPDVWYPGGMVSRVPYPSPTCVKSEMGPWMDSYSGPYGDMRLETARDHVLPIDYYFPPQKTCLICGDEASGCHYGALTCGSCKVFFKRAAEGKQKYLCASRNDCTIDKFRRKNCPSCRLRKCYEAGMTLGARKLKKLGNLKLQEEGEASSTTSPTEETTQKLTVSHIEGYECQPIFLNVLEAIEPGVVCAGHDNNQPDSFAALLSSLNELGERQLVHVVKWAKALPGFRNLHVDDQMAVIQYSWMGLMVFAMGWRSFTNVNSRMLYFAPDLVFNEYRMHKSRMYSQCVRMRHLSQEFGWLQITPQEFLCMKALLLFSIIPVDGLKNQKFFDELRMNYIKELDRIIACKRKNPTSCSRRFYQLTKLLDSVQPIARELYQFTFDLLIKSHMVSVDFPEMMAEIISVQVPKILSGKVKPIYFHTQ
Procedure, shortened: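 Full-length wild-type or mutant AR plasmid transiently transfected into PC-3 cells with MMTV-luc and Renilla luciferase reporters. Cells treated with DMSO vehicle or compound at 0.1 and 1 μM, alone or with 0.1 nM DHT. Luciferase read as relative luciferase units. Run in triplicate.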

[3] = target: T2, Androgen receptor (Homo sapiens) (UniProt P10275); assay: Antagonist activity at androgen receptor in human PC3 cells assessed as increase in Maspin promoter activity at 2.5 uM by luciferase reporter gene assay; settings: PC-3
T2 sequence (whole entry): T1 sequence (whole entry) with Y875H
Procedure, shortened: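 PC-3 cells were transfected with maspin-luc, with or without cotransfected AR. Cells were exposed to DMSO vehicle or compound at 2.5 and 5 μM. Luciferase activity was measured in triplicate.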

With `Cc1coc2c1C(=O)C(=O)c1c-2ccc2c1CCCC2(C)C` [TANSHINONE IIA] the Activity (LNCaP) was “Dose-dependent effect”, the IC50 [1] was 400 nM and the Activity [2] was “inactive”. For the same compound, the Activity [3] was “Active”.
